Screening results from PubChem BioAssay.
NPY2 pot ag: human NPY-Y2 potentiation or agonism, primary screen; cells expressing NPY-Y2, potentiator/agonist read-out; P49146; AID 1359; 220,000 compounds, 0.45% hits; activation, % at 3.6 µM; in the data active = activation above about 27%;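 note: cells stimulated with NPY near EC25 plus isoproterenol at EC100; 0% = vehicle plus submaximal agonist and 100% = vehicle plus saturating agonist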
PGE2 EP2 inh: EP2 receptor (human) inhibition; P43116; C6 glioma cells expressing human EP2, cAMP TR-FRET; cells stimulated with saturating PGE2; inhibition, % at 25 µM; 260,000 compounds, 0.52% hits;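 active = percent inhibition above 40 after rounding to a whole number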;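 note: rat C6 glioma host cells with rolipram phosphodiesterase inhibitor present; the protocol text gives 20 µM as final concentration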
Target sequence (P43116 whole entry, looked up): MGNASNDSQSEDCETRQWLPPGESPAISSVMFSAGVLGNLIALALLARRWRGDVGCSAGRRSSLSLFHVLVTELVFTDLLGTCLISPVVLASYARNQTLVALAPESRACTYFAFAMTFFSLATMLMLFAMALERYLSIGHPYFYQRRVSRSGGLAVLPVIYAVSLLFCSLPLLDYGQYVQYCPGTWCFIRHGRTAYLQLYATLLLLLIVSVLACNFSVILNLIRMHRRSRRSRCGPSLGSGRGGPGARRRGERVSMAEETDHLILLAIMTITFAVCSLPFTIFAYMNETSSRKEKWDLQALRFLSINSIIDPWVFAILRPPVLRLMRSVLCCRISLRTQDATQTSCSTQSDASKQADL
NPY1 pot ag: potentiators or agonists of human neuropeptide Y receptor Y1. 220,000 compounds, 0.37% hits. NPY-Y1 expressing cells, potentiator/agonist activation. activation, % at 3.6 µM; in the data active = activation above about 33%, passing the limit was not always enough;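 note: cells stimulated with NPY at EC10 then isoproterenol at EC100; 0% = low agonist plus stimulus and 100% = saturating agonist plus stimulus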
NPY-Y1 antag: blocks the human neuropeptide Y Y1 receptor; P25929; HEK293-CNG Y1 cells, membrane potential fluorescence; NPY at EC95, then isoproterenol; inhibition, % at 3.6 µM; 200,000 compounds, 1% hits; AID 1040;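 active = inhibition above the campaign mean inhibition of all tested compounds plus 3 SD, cut at about 20% in these data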;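 note: 0% = DMSO wells given NPY plus isoproterenol and 100% = isoproterenol alone without NPY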
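System: HEK293 cells with Y1 receptor plus CNG channel / Probe or stimulus: NPY 25 nM then isoproterenol 1 µM plus Ro 20-1724 25 µM / Compound: one concentration, 3.6 µM, in 0.4% DMSO / Schedule: compound incubation 1 h at room temperature, readout 45 min post-stimulation / Measured by: membrane potential fluorescence / Read-out: % inhibition of NPY effect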
EP2 modulator: EP2 receptor (human) modulation | AID 940 | induction, % at 25 µM | 260,000 compounds, 0.83% hits | EP2-expressing cells, cAMP HTRF FRET, PGE2 co-stimulation;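 active = compounds whose cAMP rise, as percent of the full-agonist control response, exceeds 60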;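 note: rat C6 glioma line stably carrying human EP2 under a CMV promoter; the protocol text gives 20 µM as final concentration; 100% = response of wells given 1 µM PGE2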
NPY-Y2 antag: NPY-Y2 (human) receptor antagonism. NPY-Y2 expressing cells, antagonist mode. 140,000 compounds, 0.99% hits. AID 793. inhibition, % at 2.7 µM; in the data active = inhibition above about 17%;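 note: 0% = vehicle with agonist challenge and 100% = reference antagonist with challenge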
NPY1 antag ctr: counter-screen for NPY-Y2 antagonists: human NPY-Y1 antagonism; cell-based NPY-Y1 antagonism counterscreen; 710 compounds, 19% hits; shares compounds with NPY-Y2 antag; inhibition, % at 3.6 µM; in the data active = inhibition above about 20%;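 note: cells challenged with NPY then isoproterenol with cAMP sensed through a CNG channel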
NPY2 antag conf: confirmation of human neuropeptide Y receptor Y2 antagonists | inhibition, % at 2.8 µM | HEK293 NPY-Y2 CNG channel, membrane potential fluorescence | shares compounds with NPY-Y2 antag | 710 compounds, 32% hits;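 active = mean inhibition of triplicate wells above the hit cutoff set in the primary screen, cut at about 17% in these data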;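 note: 0% = DMSO with NPY challenge and 100% = BIIE0246 high control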
* marks the source's active call; other numbers are inactive results; / = not tested or not shown. Compounds with a hit are over-represented: about 2.8% of the library has one in this group of screens.

SMILES | NPY2 pot ag | PGE2 EP2 inh | NPY1 pot ag | NPY-Y1 antag | EP2 modulator | NPY-Y2 antag | NPY1 antag ctr | NPY2 antag conf
CC1CC(N(C(=O)c2ccccc2Cl)c2ccccc2)c2ccccc2N1 (stereo not drawn) | -13.4 | / | 3.2 | 8.0 | 36.1 | 18.5* | 62.1* | 71.8*
Cc1ccc(C(=O)N2CCN(c3ccc(NC(=S)NC(=O)c4cccs4)cc3)CC2)cc1 | 9.8 | 7.0 | 8.0 | -1.6 | -24.6 | / | / | /
COc1cccc(C(=O)Oc2cc3c4c(c2)C(C)=CC(C)(C)N4C(=O)C3=O)c1 | -31.1 | 6.0 | -77.4 | 15.6 | -10.5 | 46.1* | 50.2* | 81.6*
CCCOc1ccc(Br)cc1/C=N/O | -2.9 | 9.4 | -49.4 | 17.2 | 48.0 | 18.4* | 20.6* | 9.0
COC(=O)c1sccc1NC(=S)N1CCN(c2ccccc2)CC1 | 0.0 | 4.7 | -0.1 | -2.3 | 12.5 | 14.1 | / | /
Cc1nn(-c2ccccc2)c2[nH]c(=O)c(CNc3ccc4ncccc4c3)cc12 | / | 7.1 | / | / | -24.1 | / | / | /
Cn1ccnc1SCC(=O)Nc1cccc(O)c1 | 13.1 | 11.2 | -7.4 | 6.8 | 12.7 | 17.7* | -3.2 | -2.1
CCCCSc1nnc(-c2ccc(C)cc2)c2ccccc12 | 2.3 | 7.0 | 7.9 | 7.0 | 27.9 | 17.7* | 8.8 | 12.9
COc1ccccc1CN1CCN(Cc2cnc(N3CCOCC3)nc2)CC1 | / | 3.6 | / | / | -13.5 | / | / | /
O=C(/C=C/c1ccc(Br)cc1)N1CCN(c2cccc(C(F)(F)F)c2)CC1 | -11.8 | 5.4 | -9.1 | 6.6 | -5.6 | 19.4* | 24.0* | 24.6*
CCC(c1nnnn1Cc1ccc2c(c1)OCO2)N1CCN(c2ccc(F)cc2)CC1 (stereo not drawn) | 8.5 | 3.6 | 0.8 | 15.4 | -22.9 | 19.1* | 8.3 | 8.1
C=CCn1c(N(C)C)nc2c1c(=O)n(C)c(=O)n2C | / | 8.7 | / | / | 3.4 | / | / | /
Cc1ccc(C(=O)Nc2nc(C)c(C(=O)Nc3nnc(C)s3)s2)cc1 | / | 24.4 | / | / | 9.9 | / | / | /
Nc1c(C(=O)c2ccccc2)oc2ccccc12 | 11.7 | 11.6 | -6.1 | -10.7 | 10.0 | 0.4 | / | /
CCn1cc(C(=O)NCCCN(C)c2ccccc2)c(=O)c2cc(S(=O)(=O)N(C)C)ccc21 | -4.0 | 3.5 | -11.1 | 10.8 | -11.7 | 16.4 | / | /
CCSc1nc2ccc(OC)cc2cc1C#N | -3.3 | 9.8 | -13.2 | 7.4 | 3.5 | 21.5* | 12.6 | 20.2*
Clc1ccc(-c2cc(CSc3cccc(Cl)c3)on2)cc1 | -31.9 | 8.1 | -66.8 | 19.9 | -10.8 | 17.1* | 10.5 | 16.5
CCOc1ccc(NC(=O)CSc2nnnn2-c2ccc3c(c2)OCCO3)cc1 | / | 10.2 | / | / | -32.8 | / | / | /
CCOc1cc(C2C(C#N)=C(N)Oc3n[nH]c(C)c32)ccc1OCc1ccc(C)cc1 (stereo not drawn) | / | 11.5 | / | / | 2.2 | / | / | /
CC(=O)c1ccc(N2Cc3ccccc3/C2=N\C(=O)Nc2ccc(Cl)cc2)cc1 | 6.3 | 0.8 | 14.7 | 5.8 | -10.6 | 24.4* | 109.2* | 150.5*
Cc1ccc(CNc2nc(C)nc3sc4c(c23)CCC4)cc1 | -32.3 | 3.5 | -34.2 | 13.7 | 32.9 | 20.4* | 27.5* | 20.5*
C#CCNC(=O)C1CCN(c2nc(C)nc3c2CCC3)CC1 | / | 11.3 | / | / | -11.7 | / | / | /
CCC(C)N(C(=O)Cn1nnc2ccccc21)C(C(=O)Nc1ccc(F)cc1)c1cccc(OC)c1 (stereo not drawn) | -63.5 | 7.9 | -36.6 | 16.1 | 0.4 | 18.4* | 10.6 | 11.3
Cc1nn(-c2ccccc2)c(Cl)c1C(=O)NCCCCNC(=O)c1c(C)nn(-c2ccccc2)c1Cl | 1.5 | 14.3 | -3.7 | 6.0 | -4.7 | -2.0 | / | /
Cc1ccc2nc3c(c(Nc4ccccc4)c2c1)CCC3 | -32.6 | 28.0 | -36.2 | / | -43.2 | / | / | /
Nn1c(Cc2cccc3ccccc23)nnc1SCc1c(Cl)cccc1Cl | -22.7 | -1.1 | -29.0 | 1.5 | -32.5 | 20.3* | 16.5 | 40.5*
COc1cccc(C(=O)/C=C\Nc2ccc3c(c2)OCO3)c1 | / | 8.6 | / | / | -23.2 | / | / | /
Cc1ccc2cc(CN(Cc3ccccc3)Cc3nnnn3C3CCCC3)c(=O)[nH]c2c1 | -4.4 | 5.7 | -26.7 | 12.2 | 61.5* | 6.6 | / | /
O=C(NCc1cccs1)c1cc(-c2ccccc2Cl)on1 | / | 10.9 | / | / | -105.9 | / | / | /
